This test concerns E. coli MC1000. The experiment in a line: Transmission electron microscopy of peptide-treated bacteria. In kind it is cell-based, Escherichia coli. The conditions noted are these: 6 × 10^8 cfu E. coli MC1000, 200 µg/mL peptide, 2 h. In outline:
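Bacteria (6 × 10^8 cfu) were exposed to each test peptide (α-defensin or its fragments) at 200 µg/mL for 2 h. They were then fixed and cut into 30-nm sections. Cell envelope and membrane phenotypes were examined by transmission electron microscopy.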

As for CATRESLSGVCEISGRLY [HD-5_10–27], the “phenotype of peptide-treated bacteria (TEM)” value is “only minor damage in some bacteria while the majority remained unaffected”.

Turning to LYRLCCR [HD-5_26–32], the “phenotype of peptide-treated bacteria (TEM)” value is on record as “small vesicular structures inside the bacteria”.

The values are drawn from publication PMC6397583 (Proceedings of the National Academy of Sciences of the …, 2019).
